Measurements reported in ChEMBL document CHEMBL1154676, “Synthetic mRNA splicing modulator compounds with in vivo antitumor activity” (J Med Chem, 2009).

Key:
[1] = tested on: CAKI-1; test: Growth inhibition of human Caki1 cells by sulforhodamine B assay; assay type: functional
[2] = tested on: Mus musculus; test: Toxicity in NOD/SCID mouse assessed as glucose at 5 to 50 mg/kg, […] for 5 days; assay type: organism-based; design: dose 5-50 mg/kg; settings: in vivo, po, 120 h
[3] = tested on: Mus musculus; test: Toxicity in NOD/SCID mouse assessed as albumin level at 5 to 50 mg/kg, iv and po for 5 days; assay type: organism-based; design: dose 5-50 mg/kg, route oral; settings: in vivo, 120 h
[4] = tested on: K562; test: Growth inhibition of human K562 cells by sulforhodamine B assay; assay type: functional
[5] = tested on: MV4-11; test: Cytotoxicity against human MV4-11 cells after 72 hrs by XTT assay; assay type: functional, cell-based; settings: MV4-11, 72 h
In short: (§1)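 Cells grown at 37 °C, 5% CO2; HFF in DMEM with 10% FBS, PrEC in prostate epithelial growth medium. Adherent lines seeded overnight, suspension lines same day; compounds diluted from DMSO stocks into media at various final concentrations, 72 h exposure. XTT reagent added 4 h, absorbance 490 nm (reference 690 nm). Growth as % of vehicle; IC50 from sigmoidal dose-response fit; mean ± SEM, three independent experiments.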

[6] = tested on: SW-620; test: Growth inhibition of human SW620 cells by sulforhodamine B assay; assay type: functional
[7] = tested on: PANC-1; test: Cytotoxicity against human PANC1 cells after 72 hrs by XTT assay; assay type: functional, cell-based; settings: PANC-1, 72 h; in short: as §1
[8] = tested on: JVM-2; test: Cytotoxicity against human JVM2 cells after 72 hrs by XTT assay; assay type: functional, cell-based; settings: JVM-2, 72 h; in short: as §1
[9] = tested on: DU-145; test: Growth inhibition of human DU145 cells by sulforhodamine B assay; assay type: functional
[10] = tested on: HFF; test: Cytotoxicity against HFF cells after 72 hrs by XTT assay; assay type: cell-based; settings: Homo sapiens; in short: as §1
[11] = tested on: Mus musculus; test: Toxicity in NOD/SCID mouse assessed as total bilirubin level at 5 to 50 mg/kg, iv and po for 5 days; assay type: organism-based; design: dose 5-50 mg/kg, route oral; settings: in vivo, 120 h
[12] = tested on: IGROV-1; test: Growth inhibition of human IGROV1 cells by sulforhodamine B assay; assay type: functional
[13] = tested on: EKVX; test: Growth inhibition of human EKVX cells by sulforhodamine B assay; assay type: functional
[14] = tested on: SK-OV-3; test: Growth inhibition of human SKOV3 cells by sulforhodamine B assay; assay type: functional
[15] = tested on: UACC-257; test: Growth inhibition of human UACC257 cells by sulforhodamine B assay; assay type: functional
[16] = tested on: OVCAR-5; test: Growth inhibition of human OVCAR5 cells by sulforhodamine B assay; assay type: functional
[17] = tested on: LOX IMVI; test: Growth inhibition of human LOXIMVI cells by sulforhodamine B assay; assay type: functional
[18] = tested on: Mus musculus; test: Toxicity in NOD/SCID mouse assessed as thrombocytopenia at 5 to 50 mg/kg, iv and po for 5 days; assay type: organism-based; design: dose 5-50 mg/kg, route oral; settings: in vivo, 120 h
[19] = tested on: KM12; test: Growth inhibition of human KM12 cells by sulforhodamine B assay; assay type: functional
[20] = tested on: ACHN; test: Growth inhibition of human ACHN cells by sulforhodamine B assay; assay type: functional
[21] = tested on: MIA PaCa-2; test: Cytotoxicity against human MIAPaCa2 cells after 72 hrs by XTT assay; assay type: functional, cell-based; settings: MIA PaCa-2, 72 h; in short: as §1
[22] = tested on: HOP-92; test: Growth inhibition of human HOP92 cells by sulforhodamine B assay; assay type: functional
[23] = tested on: NCI-H322M; test: Growth inhibition of human NCI-H322M cells by sulforhodamine B assay; assay type: functional
[24] = tested on: Malme-3M; test: Growth inhibition of human MALME-3M cells by sulforhodamine B assay; assay type: functional
[25] = tested on: SN12C; test: Growth inhibition of human SN12C cells by sulforhodamine B assay; assay type: functional
[26] = tested on: PC-3; test: Cytotoxicity against human PC3 cells after 72 hrs by XTT assay; assay type: functional, cell-based; settings: PC-3, 72 h; in short: as §1
[27] = tested on: SK-MEL-2; test: Growth inhibition of human SK-MEL-2 cells by sulforhodamine B assay; assay type: functional
[28] = tested on: OVCAR-4; test: Growth inhibition of human OVCAR4 cells by sulforhodamine B assay; assay type: functional
[29] = Cytotoxicity against human Rh30 cells after 72 hrs by XTT assay; assay type: functional, cell-based; settings: SJRH30, 72 h; in short: as §1
[30] = tested on: NCI-H522; test: Growth inhibition of human NCI-H522 cells by sulforhodamine B assay; assay type: functional
[31] = tested on: Mus musculus; test: Toxicity in NOD/SCID mouse assessed as alanine aminotransferase level at 5 to 50 mg/kg, […] for 5 days; assay type: organism-based; design: dose 5-50 mg/kg, route oral; settings: in vivo, po, 120 h
[32] = tested on: MCF7; test: Growth inhibition of human MCF7 cells by sulforhodamine B assay; assay type: functional
[33] = tested on: SF-539; test: Growth inhibition of human SF539 cells by sulforhodamine B assay; assay type: functional
[34] = tested on: Mus musculus; test: Toxicity in NOD/SCID mouse assessed as globulin level at 5 to 50 mg/kg, […] for 5 days; assay type: organism-based; design: dose 5-50 mg/kg; settings: in vivo, po, 120 h
[35] = tested on: HL-60(TB); test: Growth inhibition of human HL-60(TB) cells by sulforhodamine B assay; assay type: functional
[36] = tested on: TK-10; test: Growth inhibition of human TK10 cells by sulforhodamine B assay; assay type: functional
[37] = tested on: RXF 393; test: Growth inhibition of human RXF393 cells by sulforhodamine B assay; assay type: functional
[38] = tested on: Mus musculus; test: Toxicity in NOD/SCID mouse assessed as sodium level at 5 to 50 mg/kg, […] for 5 days; assay type: organism-based; design: dose 5-50 mg/kg; settings: in vivo, po, 120 h
[39] = tested on: Mus musculus; test: Toxicity in NOD/SCID mouse assessed as weight loss at 5 to 50 mg/kg, iv and po for 5 days after 1 week; assay type: organism-based; design: dose 5-50 mg/kg, route oral; settings: in vivo, 168 h
[40] = Cytotoxicity against human Rh41 cells after 72 hrs by XTT assay; assay type: functional, cell-based; settings: Rh41, 72 h; in short: as §1
[41] = read-out: Log10GI50 (converted)
[42] = read-out: Log10LC50 (converted)

For `CC(/C=C/[C@@H]1C[C@]2(CO2)CC(C)(C)O1)=C\C[C@H]1CC[C@@H](NC(=O)/C=C\[C@H](C)OC(=O)C(C)C)CC1`, the GI50 [1, 41] was 0.302 µM, the CC50 [1, 42] was > 100 µM and the TGI ([1]; read-out: Log10TGI (converted)) was 2.14 µM. The Activity [2] was “Non-toxic”, the Activity [3] was “Non-toxic” and the GI50 [4, 41] was 0.0457 µM. For the same compound, the CC50 [4, 42] was > 100 µM, the TGI ([4]; read-out: Log10TGI (converted)) was > 100 µM and the IC50 [5] was 0.3 µM. The GI50 [6, 41] was 0.0813 µM, the CC50 [6, 42] was > 100 µM and the TGI ([6]; read-out: Log10TGI (converted)) was 12.9 µM. The IC50 [7] was 3.87 µM, the IC50 [8] was 0.19 µM and the GI50 [9, 41] was 0.55 µM. For the same compound, the CC50 [9, 42] was > 100 µM, the TGI ([9]; read-out: Log10TGI (converted)) was > 100 µM and the IC50 [10] was > 10 µM. For the same compound, the Activity [11] was “Non-toxic”, the GI50 [12, 41] was 0.851 µM and the CC50 [12, 42] was > 100 µM. For the same compound, the TGI ([12]; read-out: Log10TGI (converted)) was > 100 µM, the GI50 [13, 41] was 0.676 µM and the CC50 [13, 42] was > 100 µM. The TGI ([13]; read-out: Log10TGI (converted)) was 12.9 µM, the GI50 [14, 41] was 0.912 µM and the CC50 [14, 42] was > 100 µM. The TGI ([14]; read-out: Log10TGI (converted)) was > 100 µM, the GI50 [15, 41] was 3.63 µM and the CC50 [15, 42] was > 100 µM. For the same compound, the TGI ([15]; read-out: Log10TGI (converted)) was 45.7 µM, the GI50 [16, 41] was 8.32 µM and the CC50 [16, 42] was > 100 µM. The TGI ([16]; read-out: Log10TGI (converted)) was > 100 µM, the GI50 [17, 41] was 0.0794 µM and the CC50 [17, 42] was 55 µM. The Activity [18] was “Non-toxic”, the GI50 [19, 41] was 0.309 µM and the CC50 [19, 42] was > 100 µM. For the same compound, the TGI ([19]; read-out: Log10TGI (converted)) was > 100 µM, the GI50 [20, 41] was 0.537 µM and the CC50 [20, 42] was > 100 µM. The TGI ([20]; read-out: Log10TGI (converted)) was 75.9 µM, the IC50 [21] was 1.2 µM and the GI50 [22, 41] was 0.575 µM. For the same compound, the CC50 [22, 42] was > 100 µM, the TGI ([22]; read-out: Log10TGI (converted)) was > 100 µM and the GI50 [23, 41] was 2 µM. The CC50 [23, 42] was > 100 µM, the TGI ([23]; read-out: Log10TGI (converted)) was 22.4 µM and the GI50 [24, 41] was 1.38 µM. The CC50 [24, 42] was > 100 µM, the TGI ([24]; read-out: Log10TGI (converted)) was 61.7 µM and the GI50 [25, 41] was 1.23 µM. For the same compound, the CC50 [25, 42] was > 100 µM, the TGI ([25]; read-out: Log10TGI (converted)) was > 100 µM and the IC50 [26] was 2.2 µM. The GI50 [27, 41] was 0.257 µM, the CC50 [27, 42] was > 100 µM and the TGI ([27]; read-out: Log10TGI (converted)) was 3.55 µM. The GI50 [28, 41] was 1.51 µM, the CC50 [28, 42] was > 100 µM and the TGI ([28]; read-out: Log10TGI (converted)) was > 100 µM. For the same compound, the IC50 [29] was 0.69 µM, the GI50 [30, 41] was 0.316 µM and the CC50 [30, 42] was 5.37 µM. The TGI ([30]; read-out: Log10TGI (converted)) was > 100 µM, the Activity [31] was “Non-toxic” and the GI50 [32, 41] was 0.0251 µM. The CC50 [32, 42] was > 100 µM, the TGI ([32]; read-out: Log10TGI (converted)) was 13.8 µM and the GI50 [33, 41] was 0.372 µM. For the same compound, the CC50 [33, 42] was > 100 µM, the TGI ([33]; read-out: Log10TGI (converted)) was 18.6 µM and the Activity [34] was “Non-toxic”. It also gave a GI50 [35, 41] of 0.129 µM, a CC50 [35, 42] of 74.1 µM and a TGI ([35]; read-out: Log10TGI (converted)) of 0.525 µM. For the same compound, the GI50 [36, 41] was 0.457 µM, the CC50 [36, 42] was > 100 µM and the TGI ([36]; read-out: Log10TGI (converted)) was 7.94 µM. For the same compound, the GI50 [37, 41] was 0.229 µM, the CC50 [37, 42] was > 100 µM and the TGI ([37]; read-out: Log10TGI (converted)) was 1.82 µM. The Activity [38] was “Non-toxic”, the Activity [39] was “Non-toxic” and the IC50 [40] was 0.55 µM.
